From ChEMBL document CHEMBL1765053, “Synthetic mimics of antimicrobial peptides from triaryl scaffolds” (J Med Chem, 2011)
≈ marks a conversion by molar mass, not a printed value.

Columns and labels:
[1] = Toxicity in human RBC assessed as hemolysis after 1 hr; type: cell-based, Erythrocyte; details: human red blood cells (RBC)
In short: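 RBCs spun down from human whole blood and diluted in TBS to a 0.22% stock suspension. Serial 1:2 dilutions of compound in water added, highest final 1000 μg/mL. Shaken 1 h at 37 °C, then centrifuged 3000 rpm for 5 min. Supernatant diluted into water and released hemoglobin quantified. HC50 is the lowest concentration lysing 50% of RBCs.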

Escherichia coli = assay: Antibacterial activity against Escherichia coli ATCC 25922 after 18 hrs by microbroth dilution method; type: functional; details: ATCC 25922, 18 h
In short: (§1)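 Hancock modification of CLSI broth microdilution, adjusted to limit compound adsorption to surfaces and precipitation. Bacteria grown overnight in Mueller-Hinton broth at 37 °C. Compounds tested as di-TFA salts or diamine, from DMSO/Hancock solution (0.01% acetic acid, 0.2% BSA) 2-fold stocks diluted 10-fold into culture. Final 100 to 0.05 μg/mL, duplicate. Growth read as OD600 after 18 h at 37 °C. MIC taken as >90% growth inhibition.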

Klebsiella pneumoniae = assay: Antibacterial activity against Klebsiella pneumoniae ATCC 13883 after 18 hrs by microbroth dilution method; type: functional; details: ATCC 13883, 18 h; in short: as §1
Staphylococcus aureus = assay: Antibacterial activity against Staphylococcus aureus ATCC 27660 after 18 hrs by microbroth dilution method; type: functional; details: ATCC 27660, 18 h; in short: as §1

| Compound | HC50 at 1 h [1] [µg/mL] | MIC (Escherichia coli) [mg/L] | MIC (Klebsiella pneumoniae) [mg/L] | MIC (Staphylococcus aureus) [mg/L] |
| --- | --- | --- | --- | --- |
| CC(C)(C)c1ccc(NC(=O)CCN)c(-c2ccc(-c3cc(C(C)(C)C)ccc3NC(=O)CCN)nn2)c1.O=C(O)C(F)(F)F.O=C(O)C(F)(F)F | 82.5 | 50 | 100 | 12.5 |
| CC(C)(C)c1ccc(NC(=O)CCN)c(-c2ccc(-c3cc(C(C)(C)C)ccc3NC(=O)CCN)nc2)c1.O=C(O)C(F)(F)F.O=C(O)C(F)(F)F | 39 | 12.5 | 25 | 12.5 |
| CC(C)(C)c1ccc(NC(=O)CCN)c(-c2ccc(-c3cc(C(C)(C)C)ccc3NC(=O)CCN)cc2)c1.O=C(O)C(F)(F)F.O=C(O)C(F)(F)F | 6.46 | 6.25 | 12.5 | 3.13 |
| NCCC(=O)Nc1ccc(C(F)(F)F)cc1-c1ccc(-c2cc(C(F)(F)F)ccc2NC(=O)CCN)nn1.O=C(O)C(F)(F)F.O=C(O)C(F)(F)F | 191 | 50 | 50 | 25 |
| NCCC(=O)Nc1ccc(C(F)(F)F)cc1-c1ccc(-c2cc(C(F)(F)F)ccc2NC(=O)CCN)nc1.O=C(O)C(F)(F)F.O=C(O)C(F)(F)F | 356 | 50 | > 100 | 25 |
| NCCC(=O)Nc1ccccc1-c1ccc(-c2ccccc2NC(=O)CCN)nn1.O=C(O)C(F)(F)F.O=C(O)C(F)(F)F | > 1000 | 50 | > 50 | 50 |
| NCCC(=O)Nc1ccc(C(F)(F)F)cc1-c1ccc(-c2cc(C(F)(F)F)ccc2NC(=O)CCN)cc1.O=C(O)C(F)(F)F.O=C(O)C(F)(F)F | 36.5 | 12.5 | 25 | 3.13 |
| CC(C)(C)c1ccc(NC(=O)CCCCN)c(-c2ccc(-c3cc(C(C)(C)C)ccc3NC(=O)CCCCN)nn2)c1 | – | 25 (≈ 43.6 µM) | 25 (≈ 43.6 µM) | 12.5 (≈ 21.8 µM) |
| CC(C)(C)c1ccc(NC(=O)CCCCN)c(-c2ccc(-c3cc(C(C)(C)C)ccc3NC(=O)CCCCN)cc2)c1.O=C(O)C(F)(F)F.O=C(O)C(F)(F)F | 34.5 | 6.25 | 12.5 | 3.13 |
| CC(C)(C)c1ccc(NC(=O)CCCCNC(=N)N)c(-c2ccc(-c3cc(C(C)(C)C)ccc3NC(=O)CCCCNC(=N)N)cc2)c1.O=C(O)C(F)(F)F.O=C(O)C(F)(F)F | 12.8 | 6.25 | 12.5 | 0.78 |
| H-GIGKFLKKAKKFGKAFVKILKK-NH2 [PEXIGANAN] | 120 | 16 | – | 8 |
